# Assay outcomes deposited in PubChem by several laboratories.
# Shown are actives, neighbours in structure and some others; about 1.4% of the full set was active somewhere.
# NR2E3 ag-1 – agonists of human nuclear receptor NR2E3 | Q9Y5X4 | GST-NR2E3/biotin-RetCOR TR-FRET, 1536-well | inhibition of corepressor binding, % at 4.78 µM | 0.12% of 320,000 active | AID 2300;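 active = percent inhibition above the cutoff of mean plus 3 SD of all tested compounds, set per screening campaign, cut at about 20% in these data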;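 note: 0% = DMSO wells and 100% = biotin wells as full block of FRET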
# Target sequence (Q9Y5X4 whole entry, looked up): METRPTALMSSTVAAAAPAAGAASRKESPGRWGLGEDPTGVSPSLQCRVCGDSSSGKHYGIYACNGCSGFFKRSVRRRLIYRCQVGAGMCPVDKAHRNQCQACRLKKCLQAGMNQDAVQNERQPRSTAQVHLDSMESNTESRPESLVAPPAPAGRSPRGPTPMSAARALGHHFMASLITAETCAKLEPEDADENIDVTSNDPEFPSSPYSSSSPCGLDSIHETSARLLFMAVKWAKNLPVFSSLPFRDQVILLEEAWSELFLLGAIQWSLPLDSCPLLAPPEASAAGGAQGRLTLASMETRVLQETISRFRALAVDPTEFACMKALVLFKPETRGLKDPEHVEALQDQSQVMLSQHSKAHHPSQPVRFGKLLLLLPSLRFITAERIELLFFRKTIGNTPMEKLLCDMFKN
#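 System: GST-tagged NR2E3 plus biotinylated RetCOR corepressor; Amount: 1.35 nM GST-tagged NR2E3 final; Dosing: single nominal compound dose of 4.8 µM; Schedule: 5 h incubation at 4 °C; Technique: TR-FRET with europium anti-GST and streptavidin-D2, 340 nm excitation; Controls: biotin wells as high control, 0.6% DMSO wells as low control.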
# NR1D1 modulator – modulators of human Rev-erb alpha DNA binding; activity, % at 10 µM; Rev-erbα–FITC-DNA binding, fluorescence polarization, 90 min; 0.79% of 370,000 active; P20393;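 active = activity above about 14%, limit read from the data; passing the limit was not always enough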;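 note: 0% = DMSO wells with 35 nM protein and 100% = DMSO wells with 750 nM protein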
# NR2E3 ag-2 – human photoreceptor-specific nuclear receptor agonism; AID 602229; CHO-S Gal4-NCOR/VP16-NR2E3 two-hybrid, luciferase; Q9Y5X4; inhibition of corepressor binding, % at 3.98 µM; 0.35% of 360,000 active;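 active = inhibition above the mean of all tested compounds plus 3 SD, cut at about 70% in these data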;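 note: 0% = DMSO with NR2E3 transfected cells and 100% = cells lacking NR2E3 construct; higher means lower luciferase signal from less NR2E3 corepressor binding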
# PG9 binder – PG9 antibody binding by small molecule | TR-FRET gp120-PG9 antibody binding | inhibition, % at 6.7 µM | 0.43% of 360,000 active | AID 624416; in the data active = inhibition above about 8.5%
# NR2E3 ag confirm – confirmation of human NR2E3 agonists. inhibition, % at 3.98 µM. shares compounds with NR2E3 ag-2. CHO-S mammalian two-hybrid NR2E3-NCOR, luciferase luminescence. 51% of 2,300 active;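 active = average inhibition above a cutoff equal to the mean inhibition of all tested compounds plus one SD, cut at about 70% in these data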;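 note: 0% = DMSO in NR2E3 cells and 100% = DMSO in cells lacking NR2E3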
# GAL4-VP16 luc – GAL4-VP16 reporter inhibition in NR2E3 agonist counterscreen. shares compounds with NR2E3 ag-2. CHO-S GAL4-VP16 luciferase reporter, luminescence. inhibition, % at 3.98 µM. 29% of 2,300 active;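 active = mean inhibition above a cutoff equal to the average over all tested compounds plus one standard deviation, cut at about 70% in these data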;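 note: luciferase from a UAS reporter driven by GAL4-VP16 transactivation; 0% = DMSO with VP16-transfected cells and 100% = DMSO with cells lacking VP16; higher means less reporter light so more repression of VP16 activity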
# * hit, by the source's call; . = no result given.
SMILES,NR2E3 ag-1,NR1D1 modulator,NR2E3 ag-2,PG9 binder,NR2E3 ag confirm,GAL4-VP16 luc
CCC(Sc1nc(C)cc(=O)[nH]1)C(=O)Nc1sc2c(c1C#N)CCCC2 (stereo unspecified),1,4,88*,0,76*,53
CC(=O)N1CCc2c(sc(NC(=O)c3ccc([N+](=O)[O-])o3)c2C(N)=O)C1,.,2,79*,-12,15,26
O=C(c1ccc(Cn2c(=O)[nH]c3ccsc3c2=O)cc1)N1CCN(c2ccccc2)CC1,3,1,-5,0,.,.
O=[N+]([O-])c1ccc(Nc2ccccc2)c2nonc12,-3,19,9,-5,.,.
COc1ccc(-c2cc3c(=O)n(CC(=O)NCCCN4CCN(Cc5ccccc5)CC4)ncn3n2)cc1,3,1,48,-1,5,-20
Cc1noc(C)c1S(=O)(=O)Nc1ccc(C(=O)N2CCN(c3ccc(Cl)cc3)CC2)cc1,-1,1,65,-2,86*,53
CCc1cccc(C)c1NC(=O)CSc1nc(-c2ccccc2F)nc2nc[nH]c12,-14,2,-7,2,.,.
c1ccc(N2CCN(c3nc(-c4ccccn4)nc4ccccc34)CC2)cc1,0,-2,100*,-2,23,15
O=C1c2cccc(O)c2C(=O)c2c(O)cccc21,2,-8,.,.,.,.
CC(=O)c1c(C)[nH]c(C(=O)OCCCCN2C(=O)c3ccccc3C2=O)c1C,0,-6,89*,0,96*,88*
COc1cc(OC)c(OC)cc1CNC(=O)c1ccc(COc2ccccc2)cc1,2,1,58,-1,37,39
CC(C)c1ccc(CC(=O)N2CCC2(C)C(=O)Nc2cccc(C#N)c2)cc1 (stereo unspecified),.,0,52,0,17,30
CCC[C@H]1[C@@H](NC(=O)c2ccc(N(C)C)cc2)CC[C@@]23CCCN2C(=O)CCC[C@@H]13,.,-5,.,.,.,.
CC(NC(=O)c1cc(COc2ccc3ncccc3c2)on1)c1ccc(F)cc1 (stereo unspecified),1,1,85*,0,96*,88*
CCN(CC)C(=O)CC[C@@H]1CC[C@]2(CCCN(Cc3ccc(Br)cc3)C2)O1,.,3,.,.,.,.
O=C1Cc2c([nH]c3ccc([N+](=O)[O-])cc23)-c2ccccc2N1,.,-23,85*,-2,97*,71*
O=[N+]([O-])c1ccc(O)c2ncccc12,-3,14,103*,-3,81*,41
C[C@@H]1OC(C2CCCCC2)N(C)[C@H]2C[C@H]3c4[nH]c5c(-c6ccc7c(c6)OCO7)cccc5c4CCN3C[C@@H]12 (stereo partly specified),.,5,.,.,.,.
CCCC[C@H]1C2CC(OC(=O)NCCCC(=O)OCC)C(C2)[C@H]2CCCCN21 (stereo partly specified),.,2,.,.,.,.
COC[C@@H]1CCCN1c1cccc2c1S(=O)(=O)N1CC[C@@H](C1)O2,.,-8,.,.,.,.
Nc1[nH]c(C(=O)c2ccccc2)c(-c2ccc(Br)cc2)c1C(=O)NCCCN1CCOCC1,.,-4,.,.,.,.
O=[N+]([O-])c1ccc(NC(=S)NCCc2ccc(Cl)cc2)cc1,1,3,69,-1,96*,88*
Cc1cc(=O)n(-c2ccc(C(=O)O)cc2)[nH]1,14,2,-24,0,.,.
COc1ccc(S[C@]2(C(=O)N3CCOCC3)CC(=O)N(c3ccc(C#N)cc3)[C@@H]2c2ccc(OC)cc2)cc1,.,-5,.,.,.,.
O=C(Nc1ccccc1C(=O)Nc1nnc(C(F)(F)F)s1)c1ccccc1,2,1,72*,-1,99*,94*
SMILES,NR2E3 ag-1,NR1D1 modulator,NR2E3 ag-2,PG9 binder,NR2E3 ag confirm,GAL4-VP16 luc
Cc1nc2c(C)cccn2c(=O)c1NC(=O)c1cccs1,0,3,6,-1,.,.
Nc1nc2n[nH]nc2c(=O)[nH]1,1,-2,81*,0,24,53
CCn1c(SCC(=O)Nc2ccc(Cl)cc2)nc2nc3c(cc2c1=O)CCCC3,-1,0,-43,5,.,.
COc1cc(/C=C2\CC/C(=C\c3cc(OC)c(O)c(OC)c3)C2=O)cc(OC)c1O,7,-14,77*,-7,96*,67
CC(CCC(=O)O)[C@H]1CCC2C3C(=O)C[C@@H]4CC(=O)CC[C@]4(C)C3CC(=O)[C@@]21C (stereo partly specified),.,3,.,.,.,.
C=CCN(CC#Cc1ccccc1)CC=C,.,2,.,.,.,.
Cc1cc(-c2nnc(SCC(=O)Nc3cccc4ccccc34)n2N)n[nH]1,.,-1,.,.,.,.
